CAL PDZ FP-1: untagged CAL PDZ binding inhibitors, primary screen, biochemical, fluorescence polarization, HTS; Golgi-associated PDZ and coiled-coil motif-containing protein (Homo sapiens), Q9HD26; purified CAL PDZ, TMR-peptide fluorescence polarization, 1 h; inhibition, % at 24.9 µM; actives 0.92% (n = 300,000); AID 602252, 2012;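 active = mean inhibition of at least 30% with at least half of replicates also reaching 30%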;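 also: 0% = DMSO neutral control and 100% = excess unlabeled competitor peptide PRC23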
SR-BI HDL uptake: inhibitors of SR-BI mediated HDL lipid uptake, primary screen, ldlA[mSR-BI] cells, fluorescence, single point. Scavenger receptor class B member 1 (Mus musculus), Q61009. ldlA[mSR-BI] CHO cells, DiI-HDL uptake fluorescence, 3 h. inhibition, % at 12.5 µM. actives 0.96% (n = 320,000);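 active = mean replicate inhibition of at least 70% and a set share of replicates each scoring 70 or more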;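 also: 0% = median of neutral control wells and 100% = median of positive control wells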
Target sequence (Q61009 whole entry, looked up): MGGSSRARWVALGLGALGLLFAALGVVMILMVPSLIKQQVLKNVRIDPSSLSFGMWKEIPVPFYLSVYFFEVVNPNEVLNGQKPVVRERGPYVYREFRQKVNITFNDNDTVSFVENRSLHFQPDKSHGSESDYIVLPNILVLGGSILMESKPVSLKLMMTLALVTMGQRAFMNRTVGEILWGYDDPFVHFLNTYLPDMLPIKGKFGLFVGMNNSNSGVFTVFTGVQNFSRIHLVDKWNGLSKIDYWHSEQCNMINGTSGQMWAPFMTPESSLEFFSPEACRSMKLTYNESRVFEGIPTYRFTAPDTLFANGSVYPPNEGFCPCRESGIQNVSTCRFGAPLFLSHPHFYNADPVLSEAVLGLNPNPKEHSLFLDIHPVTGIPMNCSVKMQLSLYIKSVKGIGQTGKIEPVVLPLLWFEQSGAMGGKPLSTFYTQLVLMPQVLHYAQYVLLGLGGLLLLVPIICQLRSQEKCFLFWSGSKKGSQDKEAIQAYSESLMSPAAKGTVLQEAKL
CAL PDZ FP-2: CAL PDZ peptide-binding inhibitors, primary screen, biochemical, fluorescence polarization, Cer-tagged CAL PDZ, HTS. purified CAL PDZ, TMR-peptide fluorescence polarization, 1 h. inhibition, % at 20 µM. actives 0.02% (n = 330,000). AID 504414, 2011;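 active = highest replicate inhibition of at least 40%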;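 also: plate controls were DMSO neutral control wells for no effect and unlabeled competitor peptide control wells for full effect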
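Material: tagged CAL PDZ protein CerCALP, purified; buffer or medium: sodium phosphate/NaCl buffer pH 7.4 with TCEP, IgG, Thesit; also added: fluorescent TMR peptide probe; schedule: 1 h incubation at room temperature before polarization reading; technique: fluorescence polarization from S- and P-plane intensities, G-factor corrected; control set: unlabelled peptide and DMSO controls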
SR-BI uptake up: activators of SR-BI mediated DiI-HDL uptake, primary screen, ldlA[mSR-BI] CHO cells, DiI fluorescence. 3 h; 100 = double the neutral-control signal. activation, % at 12.5 µM. actives 0.096% (n = 320,000). AID 504775, 2011;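 active = mean replicate activation of at least 60% and every replicate at or above 60%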;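 also: 0% = median plate neutral-control signal and 100% = twice that signal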
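Assay system: LDL receptor-deficient CHO ldlA cells overexpressing murine SR-BI / Medium: BSA-supplemented, HEPES-buffered Ham's F12, pH 7.4 / Probe or stimulus: DiI-labelled HDL at 10 µg/mL final / Timing: compound with DiI-HDL co-incubation, 3 h at 37 °C / Technique: bottom-read cell fluorescence after medium removal, ex 550/em 595 nm / Measure: HDL uptake via cellular fluorescence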
dFosB activator: activators of delta FosB homodimer, primary screen, biochemical, fluorescence polarization, TAMRA-CDK5 oligo, single point. activation, % at 25 µM. Protein FosB (Mus musculus), P13346. AID 493131, 2011. purified delta FosB; percent of positive-control signal above neutral wells. actives 0.99% (n = 340,000);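 active = mean activation above about 17%, with every replicate also reaching it, limit read from the data, passing the limit was not always enough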
* hit, by the source's call; ? = inconclusive; nt = not tested or not shown. Sampled rows, rich in hits. Any-hit rate of the full collection: about 2.8%.

SMILES	CAL PDZ FP-1	SR-BI HDL uptake	CAL PDZ FP-2	SR-BI uptake up	dFosB activator
COc1cccc(C(=O)N2N=C(c3cccc(OC)c3)CC2(O)C(F)(F)F)c1 (centres undefined)	0	-8	-3	8	-9
CCc1nc2ccccc2c(C(=O)OCc2nc3ccccc3c(=O)[nH]2)c1C	-2	34	-2	-34	-4
CC(C)COc1cccc(-c2cc(C(=O)N/N=C/c3ccncc3)c3ccccc3n2)c1	nt	79*	-1	-79	-3
O=c1c2cc3c(cc2[nH]c(=S)n1CCN1CCOCC1)OCO3	45*	nt	nt	nt	5
CCC(C(=O)Nc1ccccc1)c1ccccc1 (centres undefined)	-1	-35	0	35	-6
CCCCNS(=O)(=O)c1cc(-c2nn(C)c(=O)c3ccccc23)ccc1C	56*	25	-1	-25	-7
Oc1ccc(/C=N/Nc2nc(-c3ccc(Cl)cc3)cc(C(F)(F)F)n2)cc1	-3	80*	0	-80	-7
O=C(Nc1cccc(C(F)(F)F)c1)c1ccc(Cn2cc(Br)cn2)o1	76*	0	-1	0	-4
COc1ccc(/C=C2\SC(=S)N(CC(=O)OCC(=O)Nc3cc(Cl)cc(Cl)c3)C2=O)cc1	27	nt	1	nt	-6
Cc1ccc(C(c2nnnn2C2CCCCC2)N2CCc3ccccc32)cc1 (centres undefined)	74*	-27	-1	27	-12
Cc1ccccc1NNC(=O)C(=O)NNc1ccccc1C	33*	-3	-1	3	2
COc1ccccc1/C=C(\NC(=O)c1ccc(OC)c(OC)c1)C(=O)Nc1cccc([N+](=O)[O-])c1	-1	74*	-1	-74	9
O=C(COC(=O)c1cc([N+](=O)[O-])ccc1N1CCOCC1)Nc1ncc(Cl)cc1Cl	nt	86*	-1	nt	-7
O=S(=O)(Cc1ccccc1)N1CCN(Cc2ccc(F)cc2Cl)CC1	8	-18	0	18	-6
O=C(c1cccc(Cl)c1)N1CCC(C(=O)N2CCN(Cc3ccccc3)CC2)CC1	45*	27	0	-27	1
Cc1ccc(OCCNC(=O)c2cc(C3CC3)nc3c2cnn3C(C)C)cc1	2	30	-1	-30	-4
CCOc1ccc(-c2c(C(=O)N/N=C/c3ccc(OC(C)C)cc3)nnn2-c2nonc2N)cc1	-3	77*	0	-77	-1
COc1ccc(C(=O)C2CCCN(C(=O)c3ccoc3C)C2)cc1F (centres undefined)	119*	nt	nt	nt	-8
Cc1cccc(-n2c(N)c(-c3nc4ccccc4n3C)c3nc4ccccc4nc32)c1	0	73*	-2	-73	-3
CC(=O)c1c(C)[nH]c(C(=O)Nc2cccc(S(=O)(=O)N(C)c3ccccc3)c2)c1C	-3	80*	-3	-80	-6
Cc1cccc(Cl)c1NC(=O)N1CCCN(c2ncccc2[N+](=O)[O-])CC1	-8	-9	-1	9	-1
COc1cccc(-c2cc(C(=O)Nc3cnn(Cc4ccc(F)cc4)c3)no2)c1	nt	9	0	-9	2
Cc1cccn2c(=O)c(/C=N/O)c(NCc3ccccc3)nc12	5	38	-1	-38	3
Cc1cc(OCC(=O)Nc2ccc(N3CCCC3)cc2)cc(C)c1Cl	1	87*	-1	-87	65*
COc1ccccc1NC(=O)c1ccc(Br)o1	-4	1	nt	-1	6
SMILES	CAL PDZ FP-1	SR-BI HDL uptake	CAL PDZ FP-2	SR-BI uptake up	dFosB activator
O=C(O)C1CCCCC1C(=O)Nc1ccc(S(=O)(=O)N2CCOCC2)cc1 (centres undefined)	nt	-8	-3	8	-4
COc1ccc(Nc2nc(-c3cccc([N+](=O)[O-])c3)nc3ccccc23)c(OC)c1	-3	91*	0	-91	-1
COc1cccc(NC(=O)CN(C)C(=O)c2c(C)nn(-c3ccccc3)c2Cl)c1	-4	7	0	-7	-7
CCC1Oc2ccc(C)cc2N(CC(=O)NCCCN2CCCC2)C1=O (centres undefined)	36*	3	0	-3	4
Cc1cccn2c(=O)c(C=O)c(Nc3ccccc3)nc12	-6	nt	-2	nt	-6
COc1ccc(N2CCN(C(=O)CN3C(=O)NC4(CCCCCC4)C3=O)CC2)cc1	59*	12	0	-12	-2
CC(=O)c1ccc(N2CCN(S(=O)(=O)c3ccc4c(c3)CC(C)N4C(C)=O)CC2)cc1 (centres undefined)	-1	-12	-2	12	-5
COc1cc(/C=C(\C#N)c2nc3ccc(C)cc3[nH]2)c([N+](=O)[O-])cc1OC	-2	48	-3	-48	-2
Cc1ccc(-n2nc(C)cc2NC(=O)c2ccc(C)s2)cc1	0	87*	-1	-87	-7
CCC(C)c1ccc(N(CC(=O)NC(C)(C)C)C(=O)CNC(=O)c2cccs2)cc1 (centres undefined)	32*	-21	-1	21	-18
O=C(Nc1c(F)cc(F)cc1Br)c1cc(-c2ccccc2)on1	80*	-292	-1	?	?
O=C(Nc1ccc(N2CCCC2)cc1)c1ccccc1F	1	2	-1	-2	26*
O=C(Nc1ccc(N2CCCC2)cc1)c1cccc(-c2cc3ccccc3oc2=O)c1	10	90*	1	-90	17*
CC(OC(=O)CCC(=O)c1cccs1)C(=O)NC1CCCCC1C (centres undefined)	1	-8	0	8	-3
O=C(COc1coc(CN2CCN(Cc3ccccc3)CC2)cc1=O)Nc1ccccc1	-4	-18	-2	18	1
O=C(NCCCSc1ccccc1)c1cc(Cl)ccc1O	0	16	-3	-16	-9
COc1cc(C(=O)NC2CCCCC2)ccc1OCc1ccc(Cl)cc1Cl	-5	76*	-2	-76	11
Cn1c(-c2c(N)n(-c3ccccc3)c3nc4ccccc4nc23)nc2ccccc21	0	45	0	-45	-5
O=C(OCC(=O)N(C1CCCCC1)C1CCCCC1)c1ccc(Cl)nc1	-1	3	-1	-3	-3
CCN(CC)c1ccc(/C=N/Nc2nc3ccccc3[nH]2)c(O)c1	-1	114*	2	-114	32*
O=C(NNC(=O)c1ccccc1F)c1ccc(NS(=O)(=O)c2ccc(F)cc2)cc1	0	-1	-3	1	-1
COc1ccc(-c2nn(-c3ccccc3)cc2/C=N/O)cc1OC	-1	40	-2	-40	-4
COC(=O)CNc1cccc(C(F)(F)F)c1	75*	-25	17	25	-5
